Experimental data: ChEMBL document CHEMBL4184285, “Antibacterial activities of mono-, di- and tri-substituted triphenylamine-based phosphonium ionic liquids” (Bioorg Med Chem Lett, 2018)

How the values were obtained:
[1] = system: Enterococcus faecium; assay: Antibacterial activity against Enterococcus faecium DSMZ 20477 after 18 to 24 hrs by broth dilution method; type: functional
[2] = system: Staphylococcus aureus; assay: Antibacterial activity against Staphylococcus aureus SA1199B over-expressing NorA after 18 to 24 hrs by broth dilution method; type: functional
[3] = system: Pseudomonas aeruginosa; assay: Antibacterial activity against Pseudomonas aeruginosa CIP100720 after 18 to 24 hrs by broth dilution method; type: functional
[4] = system: Klebsiella aerogenes; assay: Antibacterial activity against Enterobacter aerogenes ATCC 13048 after 18 to 24 hrs by broth dilution method; type: functional
[5] = system: Staphylococcus aureus; assay: Antibacterial activity against Staphylococcus aureus CIP 7625 after 18 to 24 hrs by broth dilution method; type: functional
[6] = system: Acinetobacter baumannii; assay: Antibacterial activity against Acinetobacter baumannii ATCC 19606 after 18 to 24 hrs by broth dilution method; type: functional; details: ATCC 19606 = CIP 70.34 = JCM 6841
[7] = system: Klebsiella pneumoniae; assay: Antibacterial activity against Klebsiella pneumoniae CIP82.91 after 18 to 24 hrs by broth dilution method; type: functional
[8] = system: Staphylococcus aureus; assay: Antibacterial activity against Staphylococcus aureus SA1199 after 18 to 24 hrs by broth dilution method; type: functional
[9] = system: Escherichia coli; assay: Antibacterial activity against Escherichia coli CIP54.8 after 18 to 24 hrs by broth dilution method; type: functional
[10] = system: HepG2; assay: Cytotoxicity against human HepG2 cells assessed as reduction in cell viability after 24 hrs by WST1 assay; type: cell-based; details: hepg2, 24 h
Method in brief: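 Human hepatocyte HepG2 cultures were exposed to test material. IC50 was taken as the concentration giving a 50% decrease in cell respiration relative to the untreated control culture.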

**Q.** Which MIC [1] does the source give for `CCCC[P+](CCCC)(CCCC)CCCCCCOCc1ccc(N(c2ccccc2)c2ccccc2)cc1.[Cl-]` here?
**A.** 1 µg/mL

**Q.** What about the MIC [2] of the same molecule?
**A.** 0.5 µg/mL

**Q.** What about the MIC [3] of the same molecule?
**A.** 32 µg/mL

**Q.** And the MIC [4]?
**A.** 16 µg/mL

**Q.** And the MIC [5]?
**A.** 1 µg/mL

**Q.** And the MIC [6]?
**A.** 16 µg/mL

**Q.** What about the MIC [7] of the same molecule?
**A.** 16 µg/mL

**Q.** What about the MIC [8] of the same molecule?
**A.** 0.5 µg/mL

**Q.** And the MIC [9]?
**A.** 16 µg/mL

**Q.** With `CCCCCC[P+](CCCCCC)(CCCCCC)CCCCCCCCCCOCc1ccc(N(c2ccccc2)c2ccccc2)cc1.[Br-]` as the molecule, how does the MIC [1] read?
**A.** 8 µg/mL

**Q.** And the MIC [2]?
**A.** 2 µg/mL

**Q.** What about the MIC [3] of the same molecule?
**A.** 64 µg/mL

**Q.** And the MIC [4]?
**A.** > 64 µg/mL

**Q.** And the MIC [5]?
**A.** 2 µg/mL

**Q.** What about the MIC [6] of the same molecule?
**A.** 16 µg/mL

**Q.** What about the MIC [7] of the same molecule?
**A.** 32 µg/mL

**Q.** And the MIC [8]?
**A.** 1 µg/mL

**Q.** And the MIC [9]?
**A.** 32 µg/mL

**Q.** Which results are given for `CCCCCC[P+](CCCCCC)(CCCCCC)CCCCCCOCc1ccc(N(c2ccccc2)c2ccccc2)cc1.[Cl-]`?
**A.** MIC [1]: 4 µg/mL; MIC [2]: 2 µg/mL; MIC [3]: 16 µg/mL; MIC [4]: > 64 µg/mL; MIC [5]: 2 µg/mL; Activity [10]: 0.09%; MIC [6]: > 64 µg/mL; MIC [7]: > 64 µg/mL; MIC [8]: 2 µg/mL; MIC [9]: > 64 µg/mL

**Q.** With `CCCCCCCC[P+](CCCCCCCC)(CCCCCCCC)CCCCCCOCc1ccc(N(c2ccccc2)c2ccccc2)cc1.[Cl-]` as the molecule, how does the MIC [1] read?
**A.** 16 µg/mL

**Q.** And the MIC [2]?
**A.** 8 µg/mL

**Q.** What about the MIC [3] of the same molecule?
**A.** > 64 µg/mL

**Q.** And the MIC [4]?
**A.** > 64 µg/mL

**Q.** And the MIC [5]?
**A.** 8 µg/mL

**Q.** What about the MIC [6] of the same molecule?
**A.** > 64 µg/mL

**Q.** And the MIC [7]?
**A.** > 64 µg/mL

**Q.** What about the MIC [8] of the same molecule?
**A.** 8 µg/mL

**Q.** What about the MIC [9] of the same molecule?
**A.** > 64 µg/mL

**Q.** What does the source list for `CCCCCC[P+](CCCCCC)(CCCCCC)CCCCCCOCc1ccc(N(c2ccccc2)c2ccccc2)cc1.[Br-]`?
**A.** MIC [1]: 4 µg/mL; MIC [2]: 2 µg/mL; MIC [3]: 64 µg/mL; MIC [4]: > 64 µg/mL; MIC [5]: 2 µg/mL; MIC [6]: 64 µg/mL; MIC [7]: 64 µg/mL; MIC [8]: 2 µg/mL; MIC [9]: > 64 µg/mL

**Q.** Which MIC [1] does the source give for `CCCCCC[P+](CCCCCC)(CCCCCC)CCCCCCOCc1ccc(N(c2ccc(COCCCCCC[P+](CCCCCC)(CCCCCC)CCCCCC)cc2)c2ccc(COCCCCCC[P+](CCCCCC)(CCCCCC)CCCCCC)cc2)cc1.[Cl-].[Cl-].[Cl-]` here?
**A.** 4 µg/mL

**Q.** What about the MIC [2] of the same molecule?
**A.** 2 µg/mL

**Q.** And the MIC [3]?
**A.** > 64 µg/mL

**Q.** And the MIC [4]?
**A.** 64 µg/mL

**Q.** What about the MIC [5] of the same molecule?
**A.** 2 µg/mL

**Q.** And the Activity [10]?
**A.** 4.28%

**Q.** And the MIC [6]?
**A.** 16 µg/mL

**Q.** And the MIC [7]?
**A.** 16 µg/mL

**Q.** And the MIC [8]?
**A.** 2 µg/mL

**Q.** And the MIC [9]?
**A.** 32 µg/mL

**Q.** What does the source list for `CCCCCC[P+](CCCCCC)(CCCCCC)CCCCCCOCc1ccc(N(c2ccccc2)c2ccc(COCCCCCC[P+](CCCCCC)(CCCCCC)CCCCCC)cc2)cc1.[Cl-].[Cl-]`?
**A.** MIC [1]: 2 µg/mL; MIC [2]: 2 µg/mL; MIC [3]: 64 µg/mL; MIC [4]: > 64 µg/mL; MIC [5]: 2 µg/mL; Activity [10]: 4.16%; MIC [6]: 16 µg/mL; MIC [7]: 16 µg/mL; MIC [8]: 2 µg/mL; MIC [9]: 32 µg/mL
